Screening results deposited in PubChem BioAssay by several laboratories.
Rows were chosen to be rich in hits. Some 4.2% of all compounds tested hit in one or more screens of this group.
Mot1-301 SUMO = blocks SUMOylation pathway, rescuing yeast Mot1-301 growth; S. cerevisiae Mot1-301 growth rescue, ATP luminescence, 38.5C; percent above DMSO median, 100 means doubled; growth rescue, % at 18.8 µM; 1% of 320,000 active;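 active means every valid replicate shows activation above 250% relative to neutral control wells; inactive means the rest, any valid replicate at or below 250%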;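 further: OY570 slx delta 5 strain wells were the positive control but not used for scaling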
AI-2 QS mod = modulators of Vibrio harveyi AI-2 quorum sensing system. 0.4% of 300,000 active. Vibrio harveyi JMH597 AI-2 luminescence/OD600 ratio, 9 h; hits give low values; strain lacks LuxN and CqsS sensors; 0 = neutral-control median. AID 2094. activity change, % at 7.5 µM; in the data active means activity change below about -75%, passing the limit was not always enough; inconclusive means no clear call, values can overlap the other calls;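 further: luminescence divided by OD600 gain over 9 h not by final OD600 alone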
KCNQ1 inh = blocks the human KCNQ1 potassium channel. P51787. CHO-K1 KCNQ1, FluxOR thallium flux fluorescence; hits give high values. B-score at 10 µM. 1.3% of 310,000 active;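 active means compounds whose thallium flux B-score, printed positive for inhibition, exceeds three library SD while starting fluorescence stays within three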;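 further: channel opened by potassium depolarization with thallium stimulus after 20 min compound exposure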
Target sequence (P51787 whole entry, looked up): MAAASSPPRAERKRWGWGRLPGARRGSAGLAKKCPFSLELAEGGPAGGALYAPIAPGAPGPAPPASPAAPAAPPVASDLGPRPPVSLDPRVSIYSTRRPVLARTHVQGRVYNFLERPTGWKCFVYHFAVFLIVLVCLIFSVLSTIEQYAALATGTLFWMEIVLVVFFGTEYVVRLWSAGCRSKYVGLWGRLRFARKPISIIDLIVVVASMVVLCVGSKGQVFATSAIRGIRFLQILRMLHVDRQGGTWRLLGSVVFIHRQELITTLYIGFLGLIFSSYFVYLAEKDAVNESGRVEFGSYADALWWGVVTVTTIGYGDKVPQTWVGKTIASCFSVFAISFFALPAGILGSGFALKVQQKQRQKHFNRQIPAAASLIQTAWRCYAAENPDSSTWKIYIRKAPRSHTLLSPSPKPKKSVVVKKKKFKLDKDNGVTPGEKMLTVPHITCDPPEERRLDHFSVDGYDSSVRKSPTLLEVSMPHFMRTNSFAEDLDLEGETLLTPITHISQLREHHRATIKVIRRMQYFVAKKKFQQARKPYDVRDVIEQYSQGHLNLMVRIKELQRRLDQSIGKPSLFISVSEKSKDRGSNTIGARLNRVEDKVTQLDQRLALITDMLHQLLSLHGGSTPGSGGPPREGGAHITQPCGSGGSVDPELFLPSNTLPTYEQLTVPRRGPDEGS
Cl transport mod = KCC2 (human) Cl- transport modulation. KCC2 cells, thallium flux FluoZin-2 fluorescence. AID 1456. B-score of Tl+ flux slope (higher = more flux/activation; lower = inhibition) at 10 µM. 2.2% of 190,000 active;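 active means thallium flux slope and its plate-corrected score both differing from the plate sample mean at a set confidence after two filtering rounds, in either direction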;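 further: slope of fluorescence scaled to starting intensity during 10 to 20 s after thallium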
hERG protect = shields human hERG channel from block by proarrhythmic agents; Q12809; CHO-hERG, FluxOR thallium flux, dofetilide IC70 present; activation (rescue from dofetilide block), less the hit threshold, % at 10 µM; 0.51% of 310,000 active; AID 1511;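 active means activation above the mean of controls blocked by dofetilide plus 5 SD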;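 further: thallium influx through hERG after potassium depolarization seen as dye fluorescence rise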
KCNQ1 pot = potentiators or activators of human KCNQ1 potassium channel; CHO-K1 KCNQ1, thallium flux FluxOR fluorescence; hits give high values; B-score at 10 µM; AID 2648; 0.35% of 310,000 active;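 active means fluorescence ratio B-score, a plate-corrected score, at least three library SD, with initial intensity B-score within 5 SD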
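assay system = KCNQ1-transfected CHO-K1 cells | medium = assay buffer with matched DMSO | probe or stimulus = depolarizing K+/Tl+ stimulus, K2SO4 and Tl2SO4 each 12.5 mM in 5x stock | dosing = single dose | incubation = dye 90 min, compound 20 min, room temperature | detection = kinetic FluxOR fluorescence, 10 s baseline plus 110 s post-stimulus | evaluation = ratio B score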
KCC2 sec1 = KCC2 (human) modulation, secondary assay. HEK293-KCC2, thallium flux, FluoZin2 fluorescence; hits give high values. 15% of 3,700 active. AID 1713. normalised thallium flux (F/F0 slope) at 10 µM. shares compounds with Cl transport mod;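 active means thallium flux slope above the same plate's solvent-only control mean plus 3 SD; inconclusive means the two replicate wells disagree; inactive means no significant difference from solvent-only control wells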
KCC2 bumet counter = bumetanide-insensitive thallium flux in KCC2 cells with ouabain, counter-screen; shares compounds with Cl transport mod; HEK293-KCC2 + bumetanide/ouabain, thallium flux FluoZin2; hits give high values; normalized thallium flux at 10 µM; 49% of 3,700 active;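 active means thallium entry rate above the same plate's blocked-transporter control wells by more than 3 SD; inconclusive means the two repeat wells disagree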;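 further: raw slope of fluorescence over initial fluorescence between 10 and 20 s after thallium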
KCC2 sec2 = KCC2 (human) modulation, second secondary assay. shares compounds with Cl transport mod. HEK293-KCC2, thallium flux FluoZin2 fluorescence; actives lie on both sides; F/F0 rise rate, 10–20 s post-thallium. normalized thallium flux at 10 µM. 23% of 3,700 active. AID 1715;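 active means thallium flux slope more than 3 SD above or below the plate's solvent-only control mean, mostly below; inconclusive means the two repeat wells disagreed; inactive means no significant shift from solvent-only controls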;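 further: raw slope with 0.1% DMSO as baseline and bumetanide as block control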
HEK counter1 = counter-screen for KCC2 modulators: effect in parental HEK293 cells. AID 1716. thallium flux FluoZin2, ouabain; baseline-ratio fluorescence slope, 10–20 s after thallium. thallium flux rate (normalised fluorescence) at 10 µM. shares compounds with Cl transport mod. 46% of 3,700 active;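 active means thallium flux rate significantly above the same plate's solvent-only control wells, beyond their mean plus 3 SD; inconclusive means the two replicate wells gave conflicting results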
KCC2 ouabain = confirmation of human KCC2 modulators with ouabain; shares compounds with Cl transport mod; HEK293-KCC2, thallium flux FluoZin2 fluorescence; bidirectional: low = inhibitor, high = activator; raw Tl+ flux slope (below DMSO = inhibition, above = activation) at 10 µM; 48% of 3,700 active;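 active means thallium flux slope beyond 3 SD from same-plate DMSO control mean in most replicates, usually higher, sometimes lower; inconclusive means repeat tests gave conflicting results; inactive means no significant difference from controls in most replicates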;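 further: slope of initial-normalized fluorescence between seconds 10 and 20 after thallium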
HEK counter2 = acts in parental HEK cells, second KCC2 counter-screen | shares compounds with Cl transport mod | HEK293 parental, thallium flux FluoZin-2 fluorescence slope | thallium flux slope at 10 µM | 33% of 3,700 active;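 active means thallium flux slope above the same plate's solvent-control mean plus 3 SD in both duplicate wells; inconclusive means duplicate wells that disagreed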;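 further: run without ouabain in cells lacking the KCC2 cotransporter; slope of fluorescence scaled to its starting value between 10 and 20 s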
Active calls of the source: *; i = inactive; ? = inconclusive; . = not tested or not shown.

SMILES	Mot1-301 SUMO	AI-2 QS mod	KCNQ1 inh	Cl transport mod	hERG protect	KCNQ1 pot	KCC2 sec1	KCC2 bumet counter	KCC2 sec2	HEK counter1	KCC2 ouabain	HEK counter2
CCOC(=O)N1CCN(C(=O)c2c[nH]c3ccc(S(=O)(=O)N(C)c4ccc(F)cc4)cc3c2=O)CC1	93	23	i	.	-2	i	.	.	.	.	.	.
Cc1sc2nc(SCC(=O)NCc3ccco3)n(C)c(=O)c2c1C	2	19	i	-0.76	-6	i	.	.	.	.	.	.
CCOC(=O)N1CCN(C(=S)NC(=O)c2ccc(F)cc2)CC1	7	17	i	4.2*	-8	i	0.017	0.011*	0.033	0.013*	0.02	0.016*
CC(C)c1nc2sc3c(=O)[nH]c(=S)[nH]c3c2c2c1CCC2	.	21	i	-7.9*	-3	21*	0.016	0.0063*	?	0.0051*	0.0094*	?
CCCNC(=O)c1ccc2c(c1)nc(C)n2-c1cccc(Cl)c1	94	9	i	.	-8	i	.	.	.	.	.	.
COc1ccccc1NC(=O)NCCCCc1ccccc1	-4	20	i	.	-4	i	.	.	.	.	.	.
c1ccc(C(c2nnnn2Cc2ccco2)N2CCN(c3nc4ccccc4s3)CC2)cc1 (configuration not stated)	20	20	i	-0.75	-11	i	.	.	.	.	.	.
Cc1ccc2nc3c(cc2c1)CN(Cc1ccco1)C(=NCC1CCCO1)S3 (configuration not stated)	0	23	i	3*	-5	i	0.0067	?	0.033	0.0075	0.019	0.011
CCOc1ccc(CCNC(=O)c2cc(-c3ccccc3)c(N3CCOCC3)s2)cc1	60	9	i	.	-5	i	.	.	.	.	.	.
O=C(NCCO)c1nc(C(=O)c2ccccc2)c2ccccc2n1	14	.	.	.	.	.	.	.	.	.	.	.
COc1ccc(NC(=O)c2ocnc2C)cc1OC	-19	6	i	.	-5	i	.	.	.	.	.	.
O=C(NC(=S)Nc1ccccn1)c1cncc(Br)c1	-2	16	i	6.2*	-11	i	0.0073	0.017*	0.033	0.015*	?	0.014*
Cc1ccc(Nc2c([N+](=O)[O-])c(=O)oc3ccccc23)cc1	-9	5	i	-2	-19	i	.	.	.	.	.	.
Cc1cc2c(cc1S(=O)(=O)Nc1ccc(OC(F)(F)F)cc1)OCC(=O)N2	.	29	i	.	-15	i	.	.	.	.	.	.
O=C(OC(C(=O)NC1CCCC1)c1ccncc1)C1=Cc2ccccc2OC1 (configuration not stated)	-13	7	i	-4.3*	-7	i	0.0078	0.007	0.03	0.0063	0.016*	0.01
